Experimental data reported in ChEMBL document CHEMBL1149369, “Isolation, structure elucidation, total synthesis, and evaluation of new natural and synthetic ceramides on human SK-MEL-1 melanoma cells” (J Med Chem, 2006).
Activity calls are given as the source filed them. The calls are words filed in the database; no cut-off is given here.

Legend:
Assay type in all cases: functional, cell-based
SK-MEL-1 [1] = assay: Apoptotic activity in human SK-MEL-1 cells measured as procaspase 8 cleavage by Western blot analysis
Summary of the method: (§1)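 Western blot for procaspase-8 and -9 in SK-MEL-1 cells cultured with 10 µM or 30 µM ceramides and harvested at 12 h.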

SK-MEL-1 [2] = assay: Apoptotic activity in human SK-MEL-1 cells measured as induction of DNA fragmentation
Summary of the method: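 SK-MEL-1 cells incubated 6 h or 12 h with 10-30 µM ceramides or untreated. 4 × 10^5 cells lysed in 50 mM Tris-HCl pH 8.0, 10 mM EDTA, 0.5% SDS, RNase A (37 °C, 1 h), then proteinase K (50 °C, 2 h). Phenol-chloroform-isoamyl alcohol extraction; 2% agarose gel in TAE at 40 V, 4 h; ethidium bromide staining, UV visualisation of ladders.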

SK-MEL-1 [3] = assay: Apoptotic activity in human SK-MEL-1 cells measured as induction of poly ADP-ribose polymerase cleavage by Western blot analysis
Summary of the method: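 SK-MEL-1 cells exposed 12 h to 10 µM or 30 µM ceramides; untreated controls. Cells pelleted, washed in ice-cold PBS, lysed; SDS-PAGE and immunoblot with anti-PARP antibody that also detects the 85 kDa cleavage fragment.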

SK-MEL-1 [4] = assay: Antiproliferative activity against human SK-MEL-1 cells by MTT assay
Summary of the method: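 SK-MEL-1 in RPMI 1640 + 10% heat-inactivated FBS, 37 °C, 5% CO2; resuspended in fresh medium 24 h before treatment. 1 × 10^4 exponentially growing cells exposed 72 h at 37 °C to graded concentrations (10 mM ethanol/dodecane 49:1 stocks; final solvent ≤0.5%, vehicle controls). MTT; OD 570 nm vs control; IC50 by curve fitting; two independent experiments, triplicate determinations.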

SK-MEL-1 [5] = assay: Apoptotic activity in human SK-MEL-1 cells measured as procaspase 9 cleavage by Western blot analysis; summary of the method: as §1

SMILES	Activity (SK-MEL-1 [1])	Activity (SK-MEL-1 [2])	Activity (SK-MEL-1 [3])	IC50 (SK-MEL-1 [4]) [µM]	Activity (SK-MEL-1 [5])
CCCCCCCCCCCCCCCCCC[C@@H](OC(C)=O)[C@@H](OC(C)=O)[C@H](COC(C)=O)NC(=O)[C@H](OC(C)=O)[C@H](CCCCCCCCCCCCCCCCC)OC(C)=O	Active	Dose-dependent effect	Active	7.1	Active
CCCCCCCCCCCCCCCCCC[C@@H](OC(C)=O)[C@@H](OC(C)=O)[C@H](COC(C)=O)NC(=O)[C@@H](OC(C)=O)[C@@H](CCCCCCCCCCCCCCCCC)OC(C)=O	Active	Dose-dependent effect	Active	3.9	Active
CCCCCCCCCCCCCCCCCC[C@@H](OC(C)=O)C(=O)N[C@@H](COC(C)=O)[C@H](OC(C)=O)[C@@H](CCCCCCCCCCCCCCCCCC)OC(C)=O	Active	Dose-dependent effect	Active	7.7	Active
CCCCCCCCCCCCCCCCCC[C@@H](OC(C)=O)[C@@H](OC(C)=O)[C@H](COC(C)=O)NC(=O)[C@@H](OC(C)=O)[C@H](CCCCCCCCCCCCCCCCC)OC(C)=O	Active	Dose-dependent effect	Active	10.2	Active
CCCCCCCCCCCCCCCCCC[C@@H](OC(C)=O)[C@@H](OC(C)=O)[C@H](COC(C)=O)NC(=O)[C@H](OC(C)=O)[C@@H](CCCCCCCCCCCCCCCCC)OC(C)=O	Active	Dose-dependent effect	Active	5.6	Active
